Results from ChEMBL document CHEMBL1145520, “RAS-RAF-MEK-dependent oxidative cell death involving voltage-dependent anion channels” (Nature, 2007).
The source made the active and inactive calls. The calls are words filed in the database; no cut-off is given here.

How the values were obtained:
[1] = system: BJ; assay: Induction of mitochondrial structural integrity loss in human BJ cells expressing TERT, LT, ST and RAS G12V mutant genes cells at 37 uM after 10 hrs; type: functional, cell-based
In short: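 BJ-TERT/LT/ST/RASV12 cells exposed 10 h to erastin (37 µM per legend; 20 µg/ml in methods), then fixed in 2.5% glutaraldehyde in 0.1 M Sorenson's buffer pH 7.2 and post-fixed in 1% OsO4. Sections stained with uranyl acetate/lead citrate.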

[2] = target: T1, Mitogen-activated protein kinase; ERK1/ERK2 (Homo sapiens) (UniProt P27361+P28482); assay: Effect on ERK1/2 phosphorylation in human HT1080 cells by Western blot; type: cell-based; settings: HT-1080
In short: (§1)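 Washed cells were lysed in pH 7.4 HEPES buffer containing orthovanadate, NaF, pyrophosphate, β-glycerophosphate and protease inhibitors. Lysates were run on SDS-PAGE, transferred to PVDF and blocked 1 h at room temperature. Blots were probed with a multiplex phospho-signalling antibody cocktail and read by infrared fluorescence scanning.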

[3] = system: HT-1080; assay: Induction of PARP1 cleavage in human HT1080 cells; type: functional, cell-based
In short: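 Cells were left untreated or given staurosporine or erastin for 6 or 8 h. Lysates were analysed by western blot for full-length and cleaved PARP1, with actin as loading control.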

[4] = system: HT-1080; assay: Suppression of induction of cell death in human HT1080 cells at […] by Alamar Blue assay in presence of glutathione; type: functional, cell-based
[5] = system: BJ; assay: Induction of cell death in human BJ cells expressing TERT, LT, ST and RAS G12V mutant genes cells in presence of PD-98059 by trypan blue exclusion method; type: functional, cell-based
[6] = system: BJ; assay: Induction of cell death in human BJ cells expressing TERT, LT, ST and RAS G12V mutant genes cells in presence of MEK 1/2 inhibitor by trypan blue exclusion method; type: functional, cell-based
In short: (§2)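 BJ-TERT/LT/ST/RASV12 cells were co-treated for 48 h with 1.5 µM erastin plus 20 µM U0126, 10 µM MEK inhibitor I or 50 µM MEK1/2 inhibitor. Viability was measured by automated Trypan blue exclusion of trypsinized cells resuspended in growth medium; n = 2 or 3.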

[7] = system: BJ; assay: Induction of cell death in human BJ cells expressing TERT, LT, ST and RAS G12V mutant genes in presence of MEK inhibitor by trypan blue exclusion method; type: functional, cell-based; in short: as §2
[8] = system: BJ; assay: Induction of cell death in human BJ cells expressing TERT, LT, ST and RAS G12V mutant genes; type: functional, cell-based
[9] = system: LNCaP; assay: Induction of cell death in human LNCaP cells; type: functional, cell-based
[10] = system: BJ; assay: Induction of cytochrome c release in mitochondrial fraction of human BJ cell expressing TERT, LT, ST and RAS G12V mutant genes at 20 ug/ml; type: functional, cell-based
In short: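 BJ-TERT/LT/ST/RASV12 cells seeded 3 × 10^6 per dish, incubated overnight at 37 °C, 5% CO2, then exposed to erastin 20 µg/ml for 6–26 h. Fractionated on ice by needle lysis: nuclei spun out at 400g, mitochondria pelleted at 10,500g. Cytochrome c detected by western blot in cytosolic and mitochondrial fractions.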

[11] = system: SK-N-MC; assay: Induction of cell death in human SK-N-MC cells; type: functional, cell-based
[12] = system: HT-1080; assay: Suppression of induction of cell death in human HT1080 cells at […] by Alamar Blue assay in presence of in presence of alpha-tocopherol; type: functional, cell-based
[13] = system: HeLa; assay: Induction of pro-caspase 3 cleavage in human HeLa cells; type: functional, cell-based
In short: (§3)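 Cells either untreated, given staurosporine, or given erastin for 6–10 h, then lysed in HEPES pH 7.4 buffer with phosphatase and protease inhibitors. Lysates run on SDS-PAGE, blotted to PVDF, probed with antibodies detecting active caspase-3, with actin as loading control. Bands read on infrared imager.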

[14] = system: BJ; assay: Induction of cell death in human BJ cells expressing TERT, LT, ST and RAS G12V mutant genes in presence of U0126 by trypan blue exclusion method; type: functional, cell-based; in short: as §2
[15] = target: Non-selective voltage-gated ion channel VDAC2 (Homo sapiens, UniProt P45880); assay: Binding affinity to human VDAC2
[16] = target: T1, Mitogen-activated protein kinase; ERK1/ERK2 (Homo sapiens); assay: Effect on ERK1/2 phosphorylation in human […] cells by Western blot; type: cell-based; settings: SK-N-MC; in short: as §1
[17] = system: BJ; assay: Induction of cell death in TERT expressing human BJ cells; type: functional, cell-based
[18] = system: SVR; assay: Induction of cell death in human SVR cells; type: functional, cell-based
[19] = system: A673; assay: Induction of cell death in human A673 cells; type: functional, cell-based
[20] = system: BJ; assay: Prevention of induction of cell death in human BJ cells expressing TERT, LT, ST and RAS G12V mutant genes cells after 24 hrs in presence of beta-carotene; type: functional, cell-based
In short: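 BJ-TERT/LT/ST/RASV12 cells treated 24 h with erastin across roughly 1–2.5 µM, together with DMSO or an antioxidant (α-tocopherol, BHT or β-carotene). Viability read afterwards.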

[21] = system: HT-1080; assay: Induction of pro-caspase 3 cleavage in human HT1080 cells; type: functional, cell-based; in short: as §3
[22] = Induction of cell death in human A431NS cells; type: functional
[23] = Induction of cell death in human Hs51.T cells; type: functional, cell-based
[24] = system: BJ; assay: Induction of PARP1 cleavage in human BJ cells expressing TERT, LT, ST and RAS G12V mutant genes cells after 14 hrs; type: functional, cell-based
In short: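 BJ-TERT/LT/ST/RASV12 cells (3 × 10^6 per dish) were incubated overnight at 37 °C, 5% CO2, then given erastin for 6–26 h. Untreated cells and staurosporine (6 h) or camptothecin (18 h) served as comparators. Full-length and cleaved PARP1 were detected by western blot.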

[25] = target: T1, Mitogen-activated protein kinase; ERK1/ERK2 (Homo sapiens); assay: Effect on ERK1/2 phosphorylation in human TC71 cells by Western blot; type: cell-based; in short: as §1
[26] = Induction of cell death in human TC32 cells; type: functional, cell-based, TC-32
[27] = target: T1, Mitogen-activated protein kinase; ERK1/ERK2 (Homo sapiens); assay: Effect on ERK1/2 phosphorylation in human EWS502 cells by Western blot; type: cell-based; in short: as §1
[28] = system: SW982; assay: Induction of cell death in human SW982 cells; type: functional
[29] = system: U-937; assay: Induction of cell death in human U937 cells; type: functional, cell-based
[30] = system: HT-1080; assay: Induction of cell death in human HT1080 cells; type: functional, cell-based
[31] = system: BJ; assay: Induction of cell death in human BJ cells expressing TERT, LT, ST and RAS G12V mutant genes at 13 uM; type: functional
[32] = system: HT-1080; assay: Suppression of induction of cell death in human HT1080 cells at […] by Alamar Blue assay in presence of butylated hydroxytoluene; type: functional, cell-based

T1 sequence (P27361 whole entry, looked up): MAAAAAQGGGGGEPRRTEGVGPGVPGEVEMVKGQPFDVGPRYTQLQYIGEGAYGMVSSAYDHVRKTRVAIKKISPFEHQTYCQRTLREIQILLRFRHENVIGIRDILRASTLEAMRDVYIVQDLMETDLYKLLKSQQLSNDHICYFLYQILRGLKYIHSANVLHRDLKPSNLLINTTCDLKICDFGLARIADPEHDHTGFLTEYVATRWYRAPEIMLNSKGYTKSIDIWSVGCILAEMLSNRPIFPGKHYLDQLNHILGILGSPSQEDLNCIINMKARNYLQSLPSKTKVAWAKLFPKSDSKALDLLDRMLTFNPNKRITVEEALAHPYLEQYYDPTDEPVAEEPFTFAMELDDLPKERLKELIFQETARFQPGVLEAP
T1 sequence (P28482 whole entry, looked up): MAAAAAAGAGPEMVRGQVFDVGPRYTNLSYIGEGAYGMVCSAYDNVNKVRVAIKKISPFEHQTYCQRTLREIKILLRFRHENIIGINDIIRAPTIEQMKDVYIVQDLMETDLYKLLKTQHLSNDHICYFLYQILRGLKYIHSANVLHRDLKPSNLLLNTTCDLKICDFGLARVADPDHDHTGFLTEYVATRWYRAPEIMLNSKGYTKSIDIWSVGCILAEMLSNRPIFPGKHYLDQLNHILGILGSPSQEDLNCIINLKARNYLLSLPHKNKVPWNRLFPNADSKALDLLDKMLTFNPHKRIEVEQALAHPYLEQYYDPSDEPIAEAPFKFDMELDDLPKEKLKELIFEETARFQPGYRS
Chain of Non-selective voltage-gated ion channel VDAC2 (P45880 whole entry): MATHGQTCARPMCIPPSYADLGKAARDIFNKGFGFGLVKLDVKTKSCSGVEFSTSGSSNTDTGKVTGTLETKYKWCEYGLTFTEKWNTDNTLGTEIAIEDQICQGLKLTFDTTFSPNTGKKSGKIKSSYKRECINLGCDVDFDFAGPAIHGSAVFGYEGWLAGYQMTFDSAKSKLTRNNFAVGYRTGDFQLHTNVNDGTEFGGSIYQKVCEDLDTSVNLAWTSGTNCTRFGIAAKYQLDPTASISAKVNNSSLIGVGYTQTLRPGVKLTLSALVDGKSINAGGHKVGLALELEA

With `CCOc1ccccc1-n1c(C(C)N2CCN(C(=O)COc3ccc(Cl)cc3)CC2)nc2ccccc2c1=O` (configuration not stated) [ERASTIN] the Activity [1] was “Active”, the Activity [2] was 0.53 a.u and the Activity [3] was “inactive”. The Activity [4] was “Active”, the IC50 [5] was 0.9 µM and the IC50 [6] was 2 µM. It also gave an IC50 [7] of 2.6 µM, an Activity [8] of 100% and an EC50 ([8]; Homo sapiens, BJ) of 6 µM. The Activity [9] was 32%, the EC50 ([9]; Homo sapiens, LNCaP) was 6 µM and the Activity [10] was “inactive”. For the same molecule, the Activity [11] was 95%, the EC50 ([11]; Homo sapiens, SK-N-MC) was 10 µM and the Activity [12] was “Active”. The Activity [13] was “inactive”, the IC50 [14] was 31.2 µM and the Kd [15] was 0.112 µM. It also gave an Activity [16] of 0.05 a.u, an Activity [17] of 22% and an EC50 ([17]; Homo sapiens, BJ) of 10 µM. It also gave an Activity [18] of 20%, an EC50 ([18]; Mus musculus, SVR) of 2.5 µM and an Activity [19] of 54%. The EC50 ([19]; Homo sapiens, A673) was 30 µM, the Activity [20] was “Active” and the Activity [21] was “inactive”. For the same molecule, the Activity [22] was 0%, the Activity [23] was 88% and the EC50 ([23]; Homo sapiens) was 12 µM. For the same molecule, the Activity [24] was “inactive”, the Activity [25] was 0.23 a.u and the Activity [26] was 88%. For the same molecule, the EC50 ([26]; Homo sapiens, TC-32) was 8 µM, the Activity [27] was 0.12 a.u and the Activity [28] was 0%. It also gave an Activity [29] of 73%, an EC50 ([29]; Homo sapiens, U-937) of 10 µM and an Activity [30] of 98%. For the same molecule, the EC50 ([30]; Homo sapiens, HT-1080) was 2 µM, the Activity [31] was 100% and the Activity [32] was “Active”.
